Data: ChEMBL document CHEMBL3853327 (J Med Chem, 2016)
pEC50, pIC50: −log10 of the molar value.

Legend:
[1] = Selectivity index, ratio of CC50 for human mock-infected MT4 cells to EC50 for HIV1 3B harboring reverse transcriptase L100I mutant infected in human MT4 cells; format: toxicity, cell-based; conditions: MT4 cells (mock-infected for CC50, HIV-1 infected for EC50)
Method in brief: (§1)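 Selectivity index is CC50/EC50. CC50 is the concentration that reduces OD540 of mock-infected MT-4 cells by 50% in the 5-day MTT assay. EC50 is the 50% protection from virus-induced cytopathicity, measured in parallel on infected wells.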

[2] = Selectivity index, ratio of CC50 for human mock-infected MT4 cells to EC50 for HIV1 3B harboring reverse transcriptase E138K mutant infected in human MT4 cells; format: toxicity, cell-based; conditions: MT4 cells (mock-infected for CC50, HIV-1 infected for EC50); method in brief: as §1
[3] = tested on: Human immunodeficiency virus 1; experiment: Potency index, ratio of ETV EC50 to compound EC50 for HIV1 3B harboring reverse transcriptase YI88L mutant infected in human MT4 cells; format: functional
[4] = tested on: Human immunodeficiency virus 1; experiment: Potency index, ratio of ETV EC50 to compound EC50 for HIV1 3B harboring reverse transcriptase Y181C mutant infected in human MT4 cells; format: functional
[5] = Antiviral activity against HIV2 ROD harboring reverse transcriptase infected in human MT4 cells assessed as protection against virus induced cytotoxicity after 5 days by MTT assay; format: functional, cell-based, Human immunodeficiency virus type 2 (ISOLATE ROD); conditions: Human immunodeficiency virus 2, MT4, 120 h
Method in brief: (§2)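 MTT cytopathicity assay in MT-4 cells (6 × 10^5 cells/mL). Compounds serially diluted 5-fold in triplicate wells, run in parallel on infected and mock-infected cells. Virus added at 100−300 CCID50 per well. Viability read spectrophotometrically at 540 and 690 nm after 5 days, using the median OD of three wells. EC50 is the concentration giving 50% protection from viral cytopathogenicity.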

[6] = tested on: Human immunodeficiency virus 1; experiment: Antiviral activity against HIV1 3B harboring reverse transcriptase F227L/V106A double mutant infected in human MT4 cells assessed as protection against virus induced cytotoxicity after 5 days by MTT assay; format: functional, cell-based; conditions: Human immunodeficiency virus 1, 3B, MT4, 120 h; method in brief: as §2
[7] = tested on: Human immunodeficiency virus 1; experiment: Potency index, ratio of ETV EC50 to compound EC50 for HIV1 3B harboring reverse transcriptase E138K mutant infected in human MT4 cells; format: functional
[8] = Selectivity index, ratio of CC50 for human mock-infected MT4 cells to EC50 for HIV1 RES056 harboring reverse transcriptase K103N/Y181C double mutant infected in human MT4 cells; format: toxicity, cell-based; conditions: MT4 cells (mock-infected for CC50, HIV-1 infected for EC50); method in brief: as §1
[9] = tested on: Human immunodeficiency virus 1; experiment: Antiviral activity against HIV1 3B harboring reverse transcriptase K103N mutant infected in human MT4 cells assessed as protection against virus induced cytotoxicity after 5 days by MTT assay; format: functional, cell-based; conditions: Human immunodeficiency virus 1, 3B, MT4, 120 h; method in brief: as §2
[10] = Selectivity index, ratio of CC50 for human mock-infected MT4 cells to EC50 for HIV1 3B harboring reverse transcriptase K103N mutant infected in human MT4 cells; format: toxicity, cell-based; conditions: MT4 cells (mock-infected for CC50, HIV-1 infected for EC50); method in brief: as §1
[11] = Selectivity index, ratio of CC50 for human mock-infected MT4 cells to EC50 for HIV1 3B harboring reverse transcriptase Y181C mutant infected in human MT4 cells; format: toxicity, cell-based; conditions: MT4 cells (mock-infected for CC50, HIV-1 infected for EC50); method in brief: as §1
[12] = tested on: Human immunodeficiency virus 1; experiment: Antiviral activity against HIV1 3B harboring reverse transcriptase E138K mutant infected in human MT4 cells assessed as protection against virus induced cytotoxicity after 5 days by MTT assay; format: functional, cell-based; conditions: Human immunodeficiency virus 1, 3B, MT4, 120 h; method in brief: as §2
[13] = Selectivity index, ratio of CC50 for human mock-infected MT4 cells to EC50 for wild type HIV1 3B harboring reverse transcriptase infected in human MT4 cells; format: toxicity, cell-based; conditions: MT4 cells (mock-infected for CC50, HIV-1 infected for EC50); method in brief: as §1
[14] = tested on: Human immunodeficiency virus 1; experiment: Antiviral activity against HIV1 3B harboring reverse transcriptase Y181C mutant infected in human MT4 cells assessed as protection against virus induced cytotoxicity after 5 days by MTT assay; format: functional, cell-based; conditions: Human immunodeficiency virus 1, 3B, MT4, 120 h
Method in brief: as §2, with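 “wells.” for “wells. EC50 is the concentration giving 50% protection from viral cytopathogenicity.”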

[15] = tested on: Human immunodeficiency virus 1; experiment: Antiviral activity against HIV1 3B harboring reverse transcriptase Y188L mutant infected in human MT4 cells assessed as protection against virus induced cytotoxicity after 5 days by MTT assay; format: functional, cell-based; conditions: Human immunodeficiency virus 1, 3B, MT4, 120 h; method in brief: as §2
[16] = Cytotoxicity against human mock-infected MT4 cells assessed as reduction in cell viability after 5 days by MTT assay; format: toxicity, cell-based
Method in brief: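 Mock-infected MT-4 cells (6 × 10^5 cells/mL at seeding) with serial 5-fold compound dilutions in triplicate wells. Viability read by MTT after 5 days, absorbance at 540 and 690 nm, median OD of three wells. CC50 is the concentration reducing OD540 of mock-infected cells by 50%.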

[17] = Selectivity index, ratio of CC50 for human mock-infected MT4 cells to EC50 for HIV1 3B harboring reverse transcriptase F227L/V106A double mutant infected in human MT4 cells; format: toxicity, cell-based; conditions: MT4 cells (mock-infected for CC50, HIV-1 infected for EC50); method in brief: as §1
[18] = tested on: Human immunodeficiency virus 1; experiment: Antiviral activity against wild type HIV1 3B harboring reverse transcriptase infected in human MT4 cells assessed as protection against virus induced cytotoxicity after 5 days by MTT assay; format: functional, cell-based; conditions: Human immunodeficiency virus 1, 3B, MT4, 120 h
Method in brief: as §2, with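 “wells.” for “wells. EC50 is the concentration giving 50% protection from viral cytopathogenicity.”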

[19] = tested on: Human immunodeficiency virus 1; experiment: Antiviral activity against HIV1 3B harboring reverse transcriptase L100I mutant infected in human MT4 cells assessed as protection against virus induced cytotoxicity after 5 days by MTT assay; format: functional, cell-based; conditions: Human immunodeficiency virus 1, 3B, MT4, 120 h; method in brief: as §2
[20] = Selectivity index, ratio of CC50 for human mock-infected MT4 cells to EC50 for HIV1 3B harboring reverse transcriptase Y188L mutant infected in human MT4 cells; format: toxicity, cell-based; conditions: MT4 cells (mock-infected for CC50, HIV-1 infected for EC50); method in brief: as §1
[21] = tested on: Human immunodeficiency virus 1; experiment: Fold resistance, ratio of IC50 for recombinant HIV1 reverse transcriptase K103N/Y181C double mutant to IC50 for wild type HIV1 reverse transcriptase
Method in brief: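 Ratio of mutant to WT IC50. Recombinant WT and K103N/Y181C RT were assayed with a kit: template plus DIG-dUTP, biotin-dUTP and dTTP, with or without inhibitor, 1 h at 37 °C. Product was captured on streptavidin, detected with anti-DIG-POD and ABTS, and read at 405 nm. IC50 is the concentration inhibiting biotin-dUTP incorporation by 50%.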

[22] = molecular target: Human immunodeficiency virus type 1 reverse transcriptase (Human immunodeficiency virus 1, UniProt Q72547, K103N/Y181C); experiment: Inhibition of recombinant HIV1 reverse transcriptase K103N/Y181C double mutant using DIG-dUTP/biotin-dUTP/dTTP assessed as suppression of biotin-dUTP incorporation after 1 hr by ELISA
[23] = Inhibition of recombinant wild type HIV1 reverse transcriptase using DIG-dUTP/biotin-dUTP/dTTP assessed as suppression of biotin-dUTP incorporation after 1 hr by ELISA; set-up: species or system Human immunodeficiency virus 1
Method in brief: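 Recombinant WT HIV-1 RT in a Roche colorimetric kit: template plus DIG-dUTP, biotin-dUTP and dTTP, ±inhibitor, 1 h at 37 °C. Product captured on streptavidin plate 1 h at 37 °C, anti-DIG-POD 1 h at 37 °C, ABTS developed at 25 °C, read at OD405. IC50 is the concentration inhibiting biotin-dUTP incorporation by 50%.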

SMILES | selectivity ratio [1] | selectivity ratio [2] | Ratio EC50 [3] | Ratio EC50 [4] | pEC50 [5] | pEC50 [6] | Ratio EC50 [7] | selectivity ratio [8] | pEC50 [9] | selectivity ratio [10] | selectivity ratio [11] | pEC50 [12] | selectivity ratio [13] | pEC50 [14] | pEC50 [15] | CC50 at 120 h [16] [µM] | selectivity ratio [17] | pEC50 [18] | pEC50 [19] | selectivity ratio [20] | further results
Cc1cc(C#N)cc(C)c1Oc1nc(NC2CCN(Cc3ccc(C(N)=O)cc3)CC2)nc2ccsc12 | 8760 | 21300 | 2 | 2 | < 4.02 | 7.97 | 2 | 1110 | 8.74 | 53800 | 18100 | 8.35 | 66900 | 8.28 | 8.07 | 95.4 | 8860 | 8.85 | 7.97 | 11100 | –
Cc1cc(C#N)cc(C)c1Oc1nc(NC2CCN(Cc3ccc(NS(C)(=O)=O)cc3)CC2)nc2ccsc12 | 5020 | 9900 | 2 | 2 | < 4.17 | 7.49 | 2 | 261 | 8.72 | 35700 | 9890 | 8.16 | 44200 | 8.16 | 8.09 | 68.3 | 2120 | 8.82 | 7.87 | 8870 | –
Cc1cc(C)c(Oc2nc(NC3CCN(Cc4cccc(C#N)c4)CC3)nc3ccsc23)c(C)c1 | 36 | 339 | – | – | < 4.76 | 6.41 | – | ≤ 3 | 7.41 | 445 | 89 | 7.29 | 819 | 6.71 | 6.84 | 17.2 | 44 | 7.68 | 6.32 | 120 | Ratio IC50 [21]: 5.25; pIC50 [22]: 5.25; pIC50 [23]: 5.97
Cc1cc(C)c(Oc2nc(NC3CCN(Cc4ccc(F)cc4)CC3)nc3ccsc23)c(C)c1 | 10 | 72 | – | – | < 4.92 | 5.27 | – | 2 | 7.04 | 130 | 66 | 6.78 | 465 | 6.74 | 6.15 | 11.9 | 2 | 7.59 | 5.92 | 17 | Ratio IC50 [21]: 5.34; pIC50 [22]: 5.18; pIC50 [23]: 5.91
Cc1cc(C)c(Oc2nc(NC3CCN(Cc4ccncc4)CC3)nc3ccsc23)c(C)c1 | 101 | 270 | – | – | < 5.25 | 6.88 | – | 27 | 8.14 | 777 | 230 | 7.68 | 747 | 7.61 | 7.43 | 5.65 | 42 | 8.12 | 7.25 | 152 | Ratio IC50 [21]: 6; pIC50 [22]: 5.90; pIC50 [23]: 6.68
CNS(=O)(=O)c1ccc(CN2CCC(Nc3nc(Oc4c(C)cc(C#N)cc4C)c4sccc4n3)CC2)cc1 | 972 | 665 | 2 | 2 | < 5.35 | 8.39 | 2 | 136 | 8.82 | 2880 | 911 | 8.18 | 2790 | 8.32 | 8.17 | 4.42 | 1090 | 8.82 | 8.35 | 647 | –
